Assay results taken from ChEMBL document CHEMBL1828561, “Identification of a potent and selective free fatty acid receptor 1 (FFA1/GPR40) agonist with favorable physicochemical and in vitro ADME properties” (J Med Chem, 2011).
Active and inactive are the calls of the source. No cut-off for these calls is given here.

Assays:
[1] = target: T1, Free fatty acid receptor 1 (Homo sapiens, UniProt O14842); assay: Agonist activity at human FFA1 receptor expressed in human HEK293 assessed as movement of cellular constitiuent by DMR assay; format: functional, cell-based
Outline: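 FFA1-HEK cells (doxycycline-inducible FLAG-hFFA1, HEK293), 15 000/well on fibronectin-coated 384-well Epic plates, 20–24 h culture. Washed in HBSS/20 mM HEPES, equilibrated 1 h at 28 °C, baseline read, compound added.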

1321-N1 [2] = assay: Selectivity for human FFA1 receptor expressed in human 1321N1 cells over norepinephrine transporter; format: cell-based
1321-N1 [3] = assay: Selectivity for human FFA1 receptor expressed in human 1321N1 cells over M3 receptor; format: cell-based
[4] = Octanol-water partition coefficient, log D of the compound at pH 7.4 by HPLC analysis; format: physicochemical
Outline: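 Distribution between n-octanol and water (PBS), pH 7.4, determined experimentally.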

[5] = target: T1, Free fatty acid receptor 1; assay: Agonist activity at human FFA1 receptor expressed in human 1321N1 cells assessed as calcium mobilization by fluorescence spectrophotometry relative to 10 uM TUG-20; format: functional, cell-based
Outline: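 Human FFA1 stably expressed in 1321N1 cells kept under G418 selection, 30000–40000 cells/well. After 24 h, washed in Krebs-HEPES pH 7.4 and loaded 1 h at 37 °C with 1.5 μM Oregon Green 488 BAPTA-1/AM. Compound injected at 10-fold concentration at 37 °C; fluorescence ex 485/em 520 nm over 50 × 0.4 s. Efficacy as % of maximal response to 10 μM TUG-20.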

1321-N1 [6] = assay: Selectivity for human FFA1 receptor expressed in human 1321N1 cells over ETA receptor; format: cell-based
[7] = target: Free fatty acid receptor 1 (Rattus norvegicus) (UniProt Q8K3T4); assay: Agonist activity at FFA1 receptor in rat INS-1E cells assessed as movement of cellular constitiuent at 0.3 uM by DMR assay in the presence of trans-1-oxo-3-(4-phenoxyphenyl)-2-propyl-1,2,3,4-tetrahydroisoquinoline-4-carboxylic acid; format: functional, cell-based
Outline: (§1)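 Label-free DMR on an Epic optical biosensor. Rat INS-1E cells, 30 000/well on fibronectin-coated 384-well sensor plates, cultured 20–24 h to confluence. Washed in HBSS/20 mM HEPES and equilibrated 1 h at 28 °C. Baseline read, compound added, wavelength shift (pm) monitored ≥5000 s. Antagonist line: 0.3 μM agonist with the FFA1 antagonist over a concentration range, pIC50 derived, n = 4.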

1321-N1 [8] = assay: Selectivity for human FFA1 receptor expressed in human 1321N1 cells over Na+ channel; format: cell-based
1321-N1 [9] = assay: Selectivity for human FFA1 receptor expressed in human 1321N1 cells over 5HT5a receptor; format: cell-based
[10] = Octanol-phosphate buffer partition coefficient, log D of the compound at pH 7.4 by HPLC analysis; format: physicochemical
1321-N1 [11] = assay: Selectivity for human FFA1 receptor expressed in human 1321N1 cells over NK2 receptor; format: cell-based
CYP1A2 = target: T2, CYP1A2 (Homo sapiens, UniProt P05177); assay: Inhibition of CYP1A2 at 10 uM; format: ADME
T2 sequence (P05177 whole entry): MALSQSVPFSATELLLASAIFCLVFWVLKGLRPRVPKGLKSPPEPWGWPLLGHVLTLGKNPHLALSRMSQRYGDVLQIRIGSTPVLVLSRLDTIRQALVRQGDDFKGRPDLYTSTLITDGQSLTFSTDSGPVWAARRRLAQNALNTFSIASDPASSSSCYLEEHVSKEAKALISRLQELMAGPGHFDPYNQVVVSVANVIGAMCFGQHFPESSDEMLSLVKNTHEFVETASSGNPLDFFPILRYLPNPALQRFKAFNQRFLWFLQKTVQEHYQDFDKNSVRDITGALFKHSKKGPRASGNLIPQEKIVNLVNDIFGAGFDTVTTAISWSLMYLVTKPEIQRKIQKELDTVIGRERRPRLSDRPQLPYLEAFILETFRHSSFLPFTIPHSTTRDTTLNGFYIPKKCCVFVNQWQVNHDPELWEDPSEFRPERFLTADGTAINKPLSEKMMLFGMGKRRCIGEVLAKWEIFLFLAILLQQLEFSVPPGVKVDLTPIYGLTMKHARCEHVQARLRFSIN

1321-N1 [12] = assay: Selectivity for human FFA1 receptor expressed in human 1321N1 cells over AT1 receptor; format: cell-based
1321-N1 [13] = assay: Selectivity for human FFA1 receptor expressed in human 1321N1 cells over V1a receptor; format: cell-based
1321-N1 [14] = assay: Selectivity for human FFA1 receptor expressed in human 1321N1 cells over Y2 receptor; format: cell-based
1321-N1 [15] = assay: Selectivity for human FFA1 receptor expressed in human 1321N1 cells over TP receptor; format: cell-based
1321-N1 [16] = assay: Selectivity for human FFA1 receptor expressed in human 1321N1 cells over […]; format: cell-based
1321-N1 [17] = assay: Selectivity for human FFA1 receptor expressed in human 1321N1 cells over alpha2 receptor; format: cell-based
1321-N1 [18] = assay: Selectivity for human FFA1 receptor expressed in human 1321N1 cells over H1 receptor; format: cell-based
[19] = Apparent permeability from apical to basolateral side of human Caco2/TC7 cells; format: ADME, cell-based; conditions: Caco-2
Outline: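 Caco-2 TC7 monolayers, apical to basolateral transport at pH 6.5 apical/7.4 basolateral.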

1321-N1 [20] = assay: Selectivity for human FFA1 receptor expressed in human 1321N1 cells over SKCa channel; format: cell-based
1321-N1 [21] = assay: Selectivity for human FFA1 receptor expressed in human 1321N1 cells over H2 receptor; format: cell-based
1321-N1 [22] = assay: Selectivity for human FFA1 receptor expressed in human 1321N1 cells over CB1 receptor; format: cell-based
[23] = Chemical stability of the compound in PBS at 37 degC for 12 days; format: physicochemical; conditions: read-out: Stability
Outline: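 Stability followed in PBS at 37 °C over 12 days.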

[24] = target: Free fatty acid receptor 1 (Rattus norvegicus) (UniProt Q8K3T4); assay: Agonist activity at FFA1 receptor in rat INS-1E cells assessed as movement of cellular constitiuent by DMR assay; format: functional, cell-based; outline: as §1
1321-N1 [25] = assay: Selectivity for human FFA1 receptor expressed in human 1321N1 cells over Kv channel; format: cell-based
1321-N1 [26] = assay: Selectivity for human FFA1 receptor expressed in human 1321N1 cells over A2A receptor; format: cell-based
1321-N1 [27] = assay: Selectivity for human FFA1 receptor expressed in human 1321N1 cells over VPAC1 receptor; format: cell-based
CYP2C9 = CYP2C9 (Homo sapiens, UniProt P11712); assay: Inhibition of CYP2C9 at 10 uM; format: ADME
1321-N1 [28] = assay: Selectivity for human FFA1 receptor expressed in human 1321N1 cells over Cl- channel; format: cell-based
1321-N1 [29] = assay: Selectivity for human FFA1 receptor expressed in human 1321N1 cells over 5HT1B receptor; format: cell-based
1321-N1 [30] = assay: Selectivity for human FFA1 receptor expressed in human 1321N1 cells over NK3 receptor; format: cell-based

T1 sequence (O14842 whole entry): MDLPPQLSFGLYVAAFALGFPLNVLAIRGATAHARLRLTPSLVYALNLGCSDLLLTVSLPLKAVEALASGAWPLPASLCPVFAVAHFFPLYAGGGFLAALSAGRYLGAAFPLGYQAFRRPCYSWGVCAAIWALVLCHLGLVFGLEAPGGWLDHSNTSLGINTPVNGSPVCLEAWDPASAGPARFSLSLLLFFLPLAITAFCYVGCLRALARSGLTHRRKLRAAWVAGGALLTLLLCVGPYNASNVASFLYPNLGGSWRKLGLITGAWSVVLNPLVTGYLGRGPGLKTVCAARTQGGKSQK
Free fatty acid receptor 1 (Rattus norvegicus), sequence (Q8K3T4 whole entry): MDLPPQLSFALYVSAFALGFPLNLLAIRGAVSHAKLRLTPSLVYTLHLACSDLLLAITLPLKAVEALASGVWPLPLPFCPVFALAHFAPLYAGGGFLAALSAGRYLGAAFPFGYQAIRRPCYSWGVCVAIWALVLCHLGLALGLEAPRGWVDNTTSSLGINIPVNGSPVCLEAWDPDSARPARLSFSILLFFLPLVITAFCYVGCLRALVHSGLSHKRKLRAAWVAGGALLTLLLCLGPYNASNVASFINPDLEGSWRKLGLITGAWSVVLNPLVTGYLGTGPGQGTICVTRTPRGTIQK
CYP2C9, sequence (P11712 whole entry): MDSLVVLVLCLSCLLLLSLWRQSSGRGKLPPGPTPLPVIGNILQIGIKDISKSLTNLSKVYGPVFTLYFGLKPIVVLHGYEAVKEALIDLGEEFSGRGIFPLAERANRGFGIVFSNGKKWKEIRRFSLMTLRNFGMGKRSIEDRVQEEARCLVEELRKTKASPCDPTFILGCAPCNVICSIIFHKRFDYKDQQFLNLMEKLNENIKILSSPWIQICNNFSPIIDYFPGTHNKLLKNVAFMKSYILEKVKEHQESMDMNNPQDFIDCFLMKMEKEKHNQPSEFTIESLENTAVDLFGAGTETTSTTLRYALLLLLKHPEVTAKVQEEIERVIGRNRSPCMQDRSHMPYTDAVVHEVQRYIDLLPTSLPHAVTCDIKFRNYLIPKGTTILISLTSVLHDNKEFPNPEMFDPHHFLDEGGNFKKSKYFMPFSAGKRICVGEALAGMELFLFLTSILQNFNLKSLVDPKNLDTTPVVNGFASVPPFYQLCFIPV

- Activity [1]: Active
- logD [4]: 1.97
- Efficacy [5]: 103%
- Activity [7]: inactive
- logD [10]: 1.97
- inhibition at 10 µM (CYP1A2): -7%
- Papp A→B [19]: 112 ×10⁻⁶ cm/s
- remaining at 288 h [23]: 99.9%
- Activity [24]: Active
- inhibition at 10 µM (CYP2C9): -4%
Compound: O=C(O)CCc1ccc(C#Cc2cc(Cl)nc(Cl)c2)cc1
- Selectivity ratio (1321-N1 [2]): > 100
- Selectivity ratio (1321-N1 [3]): > 100
- Selectivity ratio (1321-N1 [6]): > 100
- Selectivity ratio (1321-N1 [8]): > 100
- Selectivity ratio (1321-N1 [9]): > 100
- Selectivity ratio (1321-N1 [11]): > 100
- Selectivity ratio (1321-N1 [12]): > 100
- Selectivity ratio (1321-N1 [13]): > 100
- Selectivity ratio (1321-N1 [14]): > 100
- Selectivity ratio (1321-N1 [15]): > 100
- Selectivity ratio (1321-N1 [16]): > 100
- Selectivity ratio (1321-N1 [17]): > 100
- Selectivity ratio (1321-N1 [18]): > 100
- Selectivity ratio (1321-N1 [20]): > 100
- Selectivity ratio (1321-N1 [21]): > 100
- Selectivity ratio (1321-N1 [22]): > 100
- Selectivity ratio (1321-N1 [25]): > 100
- Selectivity ratio (1321-N1 [26]): > 100
- Selectivity ratio (1321-N1 [27]): > 100
- Selectivity ratio (1321-N1 [28]): > 100
- Selectivity ratio (1321-N1 [29]): > 100
- Selectivity ratio (1321-N1 [30]): > 100
